EC50 and IC50 data for 7 molecules are collected here from ChEMBL document CHEMBL1135120, “Novel lipoic acid analogues that inhibit nitric oxide synthase” (Bioorg Med Chem Lett, 2002).

For experiment [1], the species on record is Mus musculus. Nature of the experiment: Ability for prevention of GSH depletion was measured in mouse. The experiment is classed as functional. An outline of the steps:
(§1)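 Glutamate-challenged HT22 cells; total intracellular GSH measured by enzymatic glutathione assay, i.e. formation of 5-thio-2-nitrobenzoic acid from GSH oxidation by 5,5'-dithiobis(2-nitrobenzoic acid).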

The test system of experiment [2] is HT22 (Mus musculus). Nature of the experiment: Neuroprotective effect was measured by its ability to protect mouse hippocampal neuronal HT-22 cell lines from oxidative stress caused by glutamate.
Experiment [3] deals with T1, Nitric oxide synthase 1 (Homo sapiens, UniProt P29475). Put plainly: In vitro inhibition concentration was evaluated on the effect of conversion by Nitric Oxide synthase of [3H]L-arginine into [3H]L-citrulline.
T1 sequence (P29475 whole entry): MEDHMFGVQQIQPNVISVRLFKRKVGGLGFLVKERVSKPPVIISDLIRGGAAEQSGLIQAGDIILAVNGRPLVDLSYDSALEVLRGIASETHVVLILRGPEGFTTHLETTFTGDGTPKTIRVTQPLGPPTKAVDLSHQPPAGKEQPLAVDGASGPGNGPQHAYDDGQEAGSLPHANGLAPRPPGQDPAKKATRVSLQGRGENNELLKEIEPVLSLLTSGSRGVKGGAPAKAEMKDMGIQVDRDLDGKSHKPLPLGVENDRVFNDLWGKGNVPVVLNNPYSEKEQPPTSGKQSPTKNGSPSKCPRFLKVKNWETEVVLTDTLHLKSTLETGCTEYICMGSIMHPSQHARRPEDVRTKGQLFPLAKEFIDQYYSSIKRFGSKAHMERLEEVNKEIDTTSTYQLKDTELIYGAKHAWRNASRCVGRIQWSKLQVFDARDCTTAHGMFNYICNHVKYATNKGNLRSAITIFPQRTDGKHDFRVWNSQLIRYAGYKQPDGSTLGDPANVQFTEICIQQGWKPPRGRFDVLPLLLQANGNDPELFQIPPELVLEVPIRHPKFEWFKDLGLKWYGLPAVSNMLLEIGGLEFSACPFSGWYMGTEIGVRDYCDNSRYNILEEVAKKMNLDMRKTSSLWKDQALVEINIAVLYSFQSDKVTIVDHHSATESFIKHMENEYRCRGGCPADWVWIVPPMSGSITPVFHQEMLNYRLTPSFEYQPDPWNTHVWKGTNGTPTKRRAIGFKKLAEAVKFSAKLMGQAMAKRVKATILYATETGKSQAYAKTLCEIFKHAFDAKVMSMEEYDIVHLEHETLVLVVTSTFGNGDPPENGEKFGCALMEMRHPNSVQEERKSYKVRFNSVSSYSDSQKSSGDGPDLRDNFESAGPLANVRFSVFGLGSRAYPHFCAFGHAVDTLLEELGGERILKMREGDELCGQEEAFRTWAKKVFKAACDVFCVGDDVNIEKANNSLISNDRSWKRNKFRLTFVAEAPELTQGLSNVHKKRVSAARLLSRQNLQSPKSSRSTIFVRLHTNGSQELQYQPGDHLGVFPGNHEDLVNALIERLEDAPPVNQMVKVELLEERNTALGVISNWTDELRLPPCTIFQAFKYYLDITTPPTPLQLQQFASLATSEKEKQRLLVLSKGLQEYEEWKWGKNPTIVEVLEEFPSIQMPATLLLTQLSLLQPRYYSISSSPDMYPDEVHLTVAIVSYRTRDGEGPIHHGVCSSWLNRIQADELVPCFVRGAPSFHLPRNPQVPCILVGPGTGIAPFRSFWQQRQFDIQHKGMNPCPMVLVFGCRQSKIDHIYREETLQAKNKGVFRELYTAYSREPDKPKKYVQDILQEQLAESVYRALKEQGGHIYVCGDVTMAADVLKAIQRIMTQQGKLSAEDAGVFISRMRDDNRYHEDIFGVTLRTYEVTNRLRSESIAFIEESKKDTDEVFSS
The test system of experiment [4] is HT22 (Mus musculus). Nature of the experiment: Neuroprotective effect was measured by its ability to protect mouse hippocampal neuronal HT-22 cell lines from oxidative stress caused by glutamate; Not active up to 100 uM.
Experiment [5] concerns the target T1, Nitric oxide synthase 1. Nature of the experiment: In vitro inhibition concentration was evaluated on the effect of conversion by Nitric oxide synthase of [3H]L-arginine into [3H]L-citrulline.
Experiment [6] is filed under the species Mus musculus. Put plainly: Ability for prevention of GSH depletion was measured in mouse; Not active up to 100 uM. The experiment is classed as functional. An outline of the steps:
as §1

In experiment [7] the target is T1, Nitric oxide synthase 1. Put plainly: In vitro inhibition concentration was evaluated on the effect of conversion by Nitric Oxide synthase of [3H]L-arginine into [3H]L-citrulline; Not active up to 100 uM.

Each structure is given as a SMILES string.

As for `N=C(Nc1ccc(NC(=O)CCCCC2CCSS2)cc1)c1cccs1` (stereo unspecified), the EC50 turned out to be 46.9 µM in the experiment listed under Mus musculus [1] and 11.1 µM in the experiment on HT22 (Mus musculus) [2]. Also, 3.5 µM corresponded to half-maximal inhibition at Nitric oxide synthase 1 [3] (IC50).

For the molecule `N=C(Nc1ccc(CCNC(=O)CCCCC2CCSS2)cc1)c1cccs1` (stereo unspecified), the concentration giving a half-maximal response (EC50) is 37.1 µM in the experiment filed under Mus musculus [1] and 11.7 µM in the experiment on HT22 (Mus musculus) [2]. The same molecule came in with an IC50 at Nitric oxide synthase 1 [3] of 1.04 µM.

`N=C(Nc1ccccc1)c1cccs1`: the EC50 entry in the experiment on HT22 (Mus musculus) [4] and in the experiment listed under Mus musculus [6] was “Not Active” in each case. The molecule further came in with a half-maximal inhibitory concentration (IC50) on Nitric oxide synthase 1 [5] of 4 µM.

For `NC(=Nc1ccc(CNC(=O)CCCCC2CCSS2)cc1)c1cccs1` (stereo unspecified), the EC50 in the experiment filed under Mus musculus [1] amounted to 64.8 µM; in the experiment on HT22 (Mus musculus) [2] it was 6.3 µM. Besides, on Nitric oxide synthase 1 [3], the concentration for half-maximal inhibition (IC50) is 2.3 µM.

Regarding `N=C(Nc1ccc(CCNC(=O)CC2CCSS2)cc1)c1cccs1` (stereo unspecified), the EC50 in the experiment filed under Mus musculus [1] was 12.3 µM; in the experiment with HT22 (Mus musculus) [2], 1.8 µM. Inhibition at Nitric oxide synthase 1 [3] was half-maximal at 1.15 µM (IC50).

Regarding `NC(=Nc1ccc(NC(=O)CC2CCSS2)cc1)c1cccs1` (stereo unspecified), the values for the concentration giving a half-maximal response (EC50) in the experiment filed under Mus musculus [1] and with HT22 (Mus musculus) [2] were 11.9 µM and 9.6 µM, respectively. For the same molecule, on Nitric oxide synthase 1 [3], the IC50 is 4.4 µM.

In the case of `O=C(O)CCCCC1CCSS1` (stereo not drawn) [LIPOIC ACID, ALPHA], the EC50 in the experiment filed under Mus musculus [1] worked out at 122 µM; with HT22 (Mus musculus) [2], 19.6 µM. Besides, the IC50 result on Nitric oxide synthase 1 [7] is given as “Not Active”.

By EC50 is commonly meant the concentration needed to bring the measured effect to its halfway point. High values mean a less potent agent, low ones a more potent agent. One may read the IC50 as the concentration needed to halve the response being measured. The low end stands for greater potency, the high end for weaker potency.
